Test results taken from ChEMBL document CHEMBL2150952 (J Med Chem, 2011).
The source made the active and inactive calls. The rule behind the calls is not given here.

Experiments:
[1] = AUC in plasma of fasted C57BL6 mouse at 2 mg/kg, iv and 10 mg/kg, po BID; type: ADME, organism-based
How it was run: (§1)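 Fasted male C57BL6 mice received 2 mg/kg IV and 10 mg/kg PO. For the reference compound, IV was given as a solution in 60% PEG-200 and PO as a suspension in 1% methocel. Plasma levels were measured by LC-MS/MS. Values are the mean of n = 3 animals.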

[2] = Oral bioavailability in C57BL6 mouse at 10 mg/kg BID; type: ADME, organism-based; settings: in vivo, in the assay text read “10 mg/kg” for “10 mg/kg BID”
How it was run: (§2)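 Fasted male C57BL6 mice given 2 mg/kg IV and 10 mg/kg PO. Plasma drug levels measured by LC-MS/MS, mean of n = 3 animals, and PK parameters derived from these.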

[3] = Volume of distribution in fasted C57BL6 mouse at 2 mg/kg, iv and 10 mg/kg, po BID; type: ADME, organism-based; settings: in vivo; how it was run: as §2
[4] = Clearance in fasted C57BL6 mouse at 2 mg/kg, iv and 10 mg/kg, po BID; type: ADME, organism-based; settings: in vivo; how it was run: as §1
[5] = Half life in fasted C57BL6 mouse at 2 mg/kg, iv and 10 mg/kg, po BID; type: ADME, organism-based; settings: in vivo; how it was run: as §1
[6] = Cmax in plasma of fasted C57BL6 mouse at 2 mg/kg, iv and 10 mg/kg, po BID; type: ADME, organism-based; how it was run: as §1
Mus musculus [7] = test: Antidiabetic activity in diet-induced obese C57BL6 mouse assessed as reduction in body weight gain at 1 mg/kg, po QD; type: functional; design: scale not given: the % may be the effect or the level left
How it was run: (§3)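 Male C57/Bl6 mice were fed a high fat diet for at least 18 weeks from 6 weeks of age, then given vehicle (1% methocel, bid) for 7 days and randomized by body weight. Oral dosing (qd or bid) ran for 28 days, with n = 8–10/group. Body weight, food intake and skin/eye scores were recorded twice weekly.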

Mus musculus [8] = test: Inhibition of SCD activity in liver of diet-induced obese C57BL6 mouse assessed as reduction in desaturation induces at 30 mg/kg, po BID; type: functional, organism-based; design: dose 30 mg/kg
Mus musculus [9] = test: Toxicity in diet-induced obese C57BL6 mouse assessed as adverse effect in skin at 1 to 5 mg/kg, po QD; type: organism-based; design: dose 1-5 mg/kg, route oral; settings: in vivo
HepG2 = test: Ratio IC50 for SCD-1 activity in organic anion transporting polypeptides-deficient human HepG2 cells to IC50 for SCD-1 activity in Sprague-Dawley rat Hepatocytes expressing organic anion transporting polypeptides; type: cell-based
How it was run: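 Cellular SCD IC50s measured in human HepG2 cells (lacking active OATPs) and in rat hepatocytes (active OATPs). Hepatocytes preincubated with compound for 15 min at 37 °C, then given 14C-stearic acid (final 0.5 μCi/ml) for 1 h with shaking. Lipids hydrolysed in 2N NaOH at 75 °C, acidified and extracted. Radiolabelled oleic and stearic acid resolved by HPLC with flow scintillation detection. Mean of at least n = 3. HepG2 IC50 divided by hepatocyte IC50.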

Mus musculus [10] = test: Antidiabetic activity in diet-induced obese C57BL6 mouse assessed as reduction in body weight gain at 5 mg/kg, po QD; type: functional; design: scale not given: the % may be the effect or the level left; how it was run: as §3
[11] = Cmax in plasma of fasted C57BL6 mouse at 2 mg/kg, iv and 10 mg/kg, po by LC-MS-MS analysis; type: ADME, organism-based; how it was run: as §1
Liver [12] = test: Drug level in liver of diet-induced obese C57BL6 mouse at 5 mg/kg, po QD; type: ADME, organism-based; design: dose 5 mg/kg, route oral; settings: in vivo, read-out: Drug uptake
How it was run: (§4)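 eDIO mice were dosed orally for 4 weeks, either 20 mg/kg bid or 5 mg/kg qd. Liver, Harderian gland and skin were taken at trough at study termination, and compound concentration was measured by LC-MS.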

Mus musculus [13] = test: Antidiabetic activity in diet-induced obese C57BL6 mouse assessed as reduction in glucose AUC at 1 to 10 mg/kg, po administered 1 hr before oral glucose administration measured 2 hrs thereafter; type: functional; settings: dose mg/kg 1-10
Mus musculus [14] = test: Toxicity in diet-induced obese C57BL6 mouse assessed as adverse effect in eye at 1 to 5 mg/kg, po QD; type: organism-based; design: dose 1-5 mg/kg, route oral; settings: in vivo
[15] = Ratio drug uptake in liver to plasma of C57BL6 mouse at 10 mg/kg, po measured 6 hrs post dose; type: ADME, organism-based; design: dose 10 mg/kg, route oral; settings: liver and plasma
How it was run: (§5)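 Single oral dose of 10 mg/kg in 0.5% methylcellulose to fed C57BL6 mice (n = 2). Animals sacrificed 6 h post dose. Plasma, liver, skin and Harderian gland collected. Tissues homogenized in MeCN/water with internal standard and drug quantified by LC-MS against a standard curve made in blank plasma. Concentration ratio calculated.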

Mus musculus [16] = test: Toxicity in diet-induced obese C57BL6 mouse assessed as reduction in food intake at 1 to 5 mg/kg, po QD; type: organism-based; design: dose 1-5 mg/kg, route oral; settings: in vivo
How it was run: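 Obese male C57/Bl6 mice after at least 18 weeks of high fat diet and a 7-day vehicle run-in, randomized by body weight. Dosed orally at 1 or 5 mg/kg qd for 28 days (n = 8–10/group). Food consumption monitored twice weekly.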

Stearoyl-CoA desaturase = target: T1, Stearoyl-CoA desaturase (Homo sapiens, UniProt O00767); test: Inhibition of SCD-1 activity in organic anion transporting polypeptides-deficient human HepG2 cells assessed as reduction in [I-14C] stearoyl CoA desaturation by scintillation counting; type: cell-based
T1 sequence (O00767 whole entry): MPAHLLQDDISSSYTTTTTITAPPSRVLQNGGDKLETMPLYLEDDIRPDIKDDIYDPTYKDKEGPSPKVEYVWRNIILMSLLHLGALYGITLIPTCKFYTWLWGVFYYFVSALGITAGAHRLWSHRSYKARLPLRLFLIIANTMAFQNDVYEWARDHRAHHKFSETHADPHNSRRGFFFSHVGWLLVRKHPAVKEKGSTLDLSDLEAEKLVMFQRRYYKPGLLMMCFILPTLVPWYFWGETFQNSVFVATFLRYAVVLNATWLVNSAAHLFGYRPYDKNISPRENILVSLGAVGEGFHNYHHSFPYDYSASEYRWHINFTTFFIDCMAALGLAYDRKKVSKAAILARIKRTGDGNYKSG

Liver [17] = test: Ratio drug uptake in liver to harderian gland of C57BL6 mouse at 10 mg/kg, po measured 6 hrs post dose; type: ADME, organism-based; design: dose 10 mg/kg, route oral; settings: in vivo; how it was run: as §5
Mus musculus [18] = test: Antidiabetic activity in diet-induced obese C57BL6 mouse assessed as reduction in glucose AUC at 1 to 15 mg/kg, po administered 1 hr before oral glucose administration measured 2 hrs thereafter; type: functional; settings: dose mg/kg 1-15
Mus musculus [19] = test: Antidiabetic activity in po dosed diet-induced obese fasted C57BL6 mouse assessed as increase in glucose clearance administered 1 hr before glucose challenge measured 12 hrs thereafter by OGTT; type: functional; settings: in the assay text read “2 hrs” for “12 hrs”
How it was run: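 Male C57/Bl6 mice were kept on a high fat diet for at least 14 weeks from 6 weeks of age, then fasted 16 h. Compound was given orally 1 h before a 2 g/kg oral glucose load.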

[20] = AUC in plasma of fasted C57BL6 mouse at 2 mg/kg, iv and 10 mg/kg, po by LC-MS-MS analysis; type: ADME, organism-based; how it was run: as §1
Mus musculus [21] = test: Inhibition of SCD activity in harderian gland of diet-induced obese C57BL6 mouse assessed as reduction in desaturation induces at 5 mg/kg, po QD; type: functional
[22] = Clearance in fasted C57BL6 mouse at 2 mg/kg, iv and 10 mg/kg, po by LC-MS-MS analysis; type: ADME, organism-based; settings: in vivo; how it was run: as §1
Mus musculus [23] = test: Antidiabetic activity in po dosed diet-induced obese C57BL6 mouse assessed as reduction in body weight gain; type: functional, organism-based; how it was run: as §3
Zone of skin = test: Drug level in skin of diet-induced obese C57BL6 mouse at 5 mg/kg, po QD; type: ADME, organism-based; design: dose 5 mg/kg, route oral; settings: in vivo, read-out: Drug uptake; how it was run: as §4
[24] = Volume of distribution in fasted C57BL6 mouse at 2 mg/kg, iv and 10 mg/kg, po by LC-MS-MS analysis; type: ADME, organism-based; settings: in vivo; how it was run: as §2
Acyl-CoA desaturase 1 [25] = target: T2, Acyl-CoA desaturase 1 (Rattus norvegicus, UniProt P07308); test: Inhibition of SCD-1 activity in Sprague-Dawley rat microsome assessed as reduction in [I-14C] stearoyl CoA desaturation by scintillation counting; type: microsomes
T2 sequence (P07308 whole entry): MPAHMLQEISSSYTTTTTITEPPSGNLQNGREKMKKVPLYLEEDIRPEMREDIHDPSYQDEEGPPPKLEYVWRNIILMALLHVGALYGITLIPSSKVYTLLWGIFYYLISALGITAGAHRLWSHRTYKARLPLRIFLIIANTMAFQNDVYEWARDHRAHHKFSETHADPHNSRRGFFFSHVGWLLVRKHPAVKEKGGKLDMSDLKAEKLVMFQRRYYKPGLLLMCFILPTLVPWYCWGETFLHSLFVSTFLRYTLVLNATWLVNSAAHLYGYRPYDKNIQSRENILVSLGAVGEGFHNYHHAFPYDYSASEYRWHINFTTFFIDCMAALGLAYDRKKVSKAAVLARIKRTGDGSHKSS

Acyl-CoA desaturase 1 [26] = target: T2, Acyl-CoA desaturase 1; test: Inhibition of SCD-1 activity in Sprague-Dawley rat Hepatocytes expressing organic anion transporting polypeptides assessed as reduction in [I-14C] […] desaturation by scintillation counting; type: cell-based, Hepatocyte
How it was run: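 Rat hepatocytes (4 × 10^6 cells/mL) were preincubated with compound for 15 min at 37 °C/5% CO2. 14C-stearic acid (final 0.5 μCi/mL) was then added for 1 h with shaking. Cells were washed, hydrolyzed in 2N NaOH at 75 °C for 1 h, acidified and extracted. Radiolabeled oleic and stearic acids were quantified by HPLC with flow scintillation detection. Mean of at least n = 3.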

Mus musculus [27] = test: Antidiabetic activity in diet-induced obese C57BL6 mouse assessed as reduction in glucose AUC at 1 to 3 mg/kg, po administered 1 hr before oral glucose administration measured 2 hrs thereafter; type: functional; settings: dose mg/kg 1-3
[28] = Drug level in harderian gland of diet-induced obese C57BL6 mouse at 5 mg/kg, po QD; type: ADME, organism-based; design: dose 5 mg/kg, route oral; settings: in vivo, read-out: Drug uptake; how it was run: as §4
Mus musculus [29] = test: Inhibition of SCD activity in liver of diet-induced obese C57BL6 mouse assessed as reduction in desaturation induces at 5 mg/kg, po QD; type: functional
Mus musculus [30] = test: Inhibition of SCD activity in skin of diet-induced obese C57BL6 mouse assessed as reduction in desaturation induces at 5 mg/kg, po QD; type: functional
Mus musculus [31] = test: Antidiabetic activity in diet-induced obese C57BL6 mouse assessed as reduction in liver triglyceride level at 60 mg/kg, po BID; type: functional, organism-based; design: dose 60 mg/kg
How it was run: (§6)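 eDIO mice (high fat diet for at least 18 weeks) were dosed orally bid for 28 days, with n = 8–10/group. At termination, livers were collected for histological steatosis assessment and triglyceride measurement.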

Mus musculus [32] = test: Antidiabetic activity in diet-induced obese C57BL6 mouse assessed as reduction in liver triglyceride level at 20 mg/kg, po BID; type: functional, organism-based; design: dose 20 mg/kg; how it was run: as §6
Mus musculus [33] = test: Antidiabetic activity in diet-induced obese C57BL6 mouse assessed as reduction in liver steatosis at 20 to 60 mg/kg, po BID measured on day 28; type: functional, organism-based; how it was run: as §6

Compound: O=C([O-])Cn1nnc(-c2cc(N3CCC(Oc4cc(F)ccc4Br)CC3)no2)n1.[Na+]
- AUC [1]: 1 µM·h
- bioavailability [2]: 12%
- Vd [3]: 1 L/kg
- clearance [4]: 41 mL/min/kg
- half-life [5]: 42 min
- Cmax [6]: 400 nM

Compound: Cc1nnc(-c2ccc(N3CCC(Oc4ccccc4C(F)(F)F)CC3)nn2)s1
- Activity (Mus musculus [7]): 10%
- inhibition (Mus musculus [8]): Active
- Activity (Mus musculus [9]): Toxic
- Ratio IC50 (HepG2): 0.14
- Activity (Mus musculus [10]): 20%
- Cmax [11]: 1300 nM
- concentration (Liver [12]): 10 µM
- inhibition (INH) (Mus musculus [13]): 62%
- Activity (Mus musculus [14]): Toxic
- Kp at 6 h [15]: 14
- Activity (Mus musculus [16]): Non-toxic
- IC50 (Stearoyl-CoA desaturase): 21 nM
- Ratio (Liver [17]): 1.5
- inhibition (INH) (Mus musculus [18]): 75%
- Activity (Mus musculus [19]): Dose-dependent effect
- ED50 (Mus musculus [19]): 3 mg/kg
- AUC [20]: 19 µM·h
- inhibition in vivo at 5 mg/kg (Mus musculus [21]): 92%
- clearance [22]: 15 mL/min/kg
- Activity (Mus musculus [23]): Dose-dependent effect
- concentration (Zone of skin): 4 µM
- Vd [24]: 7 L/kg
- IC50 (Acyl-CoA desaturase 1 [25]): 2 nM
- IC50 (Acyl-CoA desaturase 1 [26]): 157 nM
- inhibition (INH) (Mus musculus [27]): 55%
- concentration [28]: 5 µM
- inhibition in vivo at 5 mg/kg (Mus musculus [29]): 56%
- inhibition in vivo at 5 mg/kg (Mus musculus [30]): 25%

Compound: O=C(O)Cn1nnc(-c2cc(N3CCC(Oc4cc(F)ccc4Br)CC3)no2)n1
- Activity (Mus musculus [31]): inactive
- Activity (Mus musculus [19]): Dose-dependent effect
- Activity (Mus musculus [32]): Active
- Activity (Mus musculus [33]): Active
